SMILES strings stand for the structures.

For assay [1], the target named is Mitogen-activated protein kinase 10 (Homo sapiens, UniProt P53779). Description: Inhibition of JNK3 Lys2 labeling site in human A-375 cells at 5 uM by KiNativ Profiling analysis relative to control. It is filed as cell-based.
The target in assay [2] is Cyclin-dependent kinase 4 (Homo sapiens) (UniProt P11802). Description: Inhibition of CDK4 Lys2 labeling site in human A-375 cells at 5 uM by KiNativ Profiling analysis relative to control. Type of assay: cell-based. A digest of the protocol:
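Live A375 melanoma cells were treated with compound at 5 or 0.5 μM. The cells were then lysed, and the lysates were labeled with a lysine-reactive ATP or ADP-biotin acyl probe (KiNativ). Inhibition is the compound's protection of each kinase labeling-site peptide from probe labeling, relative to untreated control.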

Assay [3] has as its target Mitogen-activated protein kinase kinase kinase 11 (Homo sapiens) (UniProt Q16584). As to the kind of experiment: Inhibition of MLK3 Lys2 labeling site in human A-375 cells at 5 uM by KiNativ Profiling analysis relative to control. Type of assay: cell-based.
For assay [4], the target named is T1, Serine/threonine-protein kinase Nek9 (Homo sapiens) (UniProt Q8TD19).
T1 sequence (whole entry): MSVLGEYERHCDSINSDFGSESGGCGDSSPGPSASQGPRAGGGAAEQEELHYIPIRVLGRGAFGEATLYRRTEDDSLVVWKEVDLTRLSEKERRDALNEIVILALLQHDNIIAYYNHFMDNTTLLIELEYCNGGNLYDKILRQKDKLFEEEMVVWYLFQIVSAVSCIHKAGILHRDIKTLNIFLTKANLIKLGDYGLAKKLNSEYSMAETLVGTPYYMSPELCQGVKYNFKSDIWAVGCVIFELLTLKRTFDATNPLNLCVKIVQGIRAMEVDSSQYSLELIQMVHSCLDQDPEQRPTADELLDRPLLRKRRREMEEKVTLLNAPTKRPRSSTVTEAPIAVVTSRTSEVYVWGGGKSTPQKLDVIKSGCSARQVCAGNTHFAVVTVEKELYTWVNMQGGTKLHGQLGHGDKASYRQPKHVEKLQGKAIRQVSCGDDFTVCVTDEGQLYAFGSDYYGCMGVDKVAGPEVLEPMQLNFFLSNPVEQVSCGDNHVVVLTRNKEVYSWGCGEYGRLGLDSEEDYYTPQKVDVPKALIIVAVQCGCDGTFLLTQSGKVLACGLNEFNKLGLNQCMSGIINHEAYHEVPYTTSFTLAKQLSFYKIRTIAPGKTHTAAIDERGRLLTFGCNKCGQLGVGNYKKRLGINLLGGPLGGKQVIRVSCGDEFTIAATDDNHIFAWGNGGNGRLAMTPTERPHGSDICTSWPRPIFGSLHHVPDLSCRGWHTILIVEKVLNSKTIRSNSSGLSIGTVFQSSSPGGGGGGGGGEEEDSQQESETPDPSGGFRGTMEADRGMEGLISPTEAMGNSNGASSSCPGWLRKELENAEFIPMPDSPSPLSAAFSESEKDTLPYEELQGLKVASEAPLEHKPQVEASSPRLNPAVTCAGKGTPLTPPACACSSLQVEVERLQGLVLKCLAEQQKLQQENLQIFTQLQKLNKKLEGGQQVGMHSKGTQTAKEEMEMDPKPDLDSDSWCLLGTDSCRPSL
Description: Inhibition of NEK9 Lys1 labeling site harbouring TEDDSLVVWKEVDLTR in human A-375 cells at 5 uM by KiNativ Profiling analysis relative to control. It is filed as cell-based.

Assay [5] addresses Ribosomal protein S6 kinase alpha-2 (Homo sapiens) (UniProt Q15349). Description: Inhibition of RSK3 Protein Kinase Domain in human A-375 cells at 5 uM by KiNativ Profiling analysis relative to control. Type of assay: cell-based. A digest of the protocol:
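Live A375 melanoma cells treated with compound at 5 or 0.5 μM, then lysed. Lysate kinases were labeled with a lysine-reactive ATP or ADP-biotin probe. Inhibition was read as protection of labeling sites from the probe.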

Assay [6] concerns the target Aurora kinase B (Homo sapiens) (UniProt Q96GD4). As to the kind of experiment: Inhibition of AurB ATP Loop labeling site in human A-375 cells at 0.5 uM by KiNativ Profiling analysis relative to control. It is filed as cell-based. A digest of the protocol: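 Live A375 melanoma cells were treated with compound at 5 or 0.5 μM, then lysed. The lysates were labeled with a lysine-reactive ATP or ADP-biotin probe. Kinase protection from probe labeling was measured by KiNativ.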

Assay [7] deals with Mitogen-activated protein kinase 7 (Homo sapiens) (UniProt Q13164). As to the kind of experiment: Inhibition of Erk5 Lys2 labeling site in human A-375 cells at 0.5 uM by KiNativ Profiling analysis relative to control. It is filed as cell-based. A digest of the protocol:
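Live A375 melanoma cells were treated with compound at 0.5 or 5 μM, then lysed. Lysates were labeled with a lysine-reactive ATP or ADP-biotin probe. The read-out was protection of each kinase probe-labeling site from labeling, relative to control.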

For assay [8], the target named is Mitogen-activated protein kinase kinase kinase 11 (Homo sapiens) (UniProt Q16584). As to the kind of experiment: Inhibition of MLK3 Lys2 labeling site in human A-375 cells at 0.5 uM by KiNativ Profiling analysis relative to control. Type of assay: cell-based.
Sequence of Mitogen-activated protein kinase kinase kinase 11 (Homo sapiens) (Q16584 whole entry, looked up): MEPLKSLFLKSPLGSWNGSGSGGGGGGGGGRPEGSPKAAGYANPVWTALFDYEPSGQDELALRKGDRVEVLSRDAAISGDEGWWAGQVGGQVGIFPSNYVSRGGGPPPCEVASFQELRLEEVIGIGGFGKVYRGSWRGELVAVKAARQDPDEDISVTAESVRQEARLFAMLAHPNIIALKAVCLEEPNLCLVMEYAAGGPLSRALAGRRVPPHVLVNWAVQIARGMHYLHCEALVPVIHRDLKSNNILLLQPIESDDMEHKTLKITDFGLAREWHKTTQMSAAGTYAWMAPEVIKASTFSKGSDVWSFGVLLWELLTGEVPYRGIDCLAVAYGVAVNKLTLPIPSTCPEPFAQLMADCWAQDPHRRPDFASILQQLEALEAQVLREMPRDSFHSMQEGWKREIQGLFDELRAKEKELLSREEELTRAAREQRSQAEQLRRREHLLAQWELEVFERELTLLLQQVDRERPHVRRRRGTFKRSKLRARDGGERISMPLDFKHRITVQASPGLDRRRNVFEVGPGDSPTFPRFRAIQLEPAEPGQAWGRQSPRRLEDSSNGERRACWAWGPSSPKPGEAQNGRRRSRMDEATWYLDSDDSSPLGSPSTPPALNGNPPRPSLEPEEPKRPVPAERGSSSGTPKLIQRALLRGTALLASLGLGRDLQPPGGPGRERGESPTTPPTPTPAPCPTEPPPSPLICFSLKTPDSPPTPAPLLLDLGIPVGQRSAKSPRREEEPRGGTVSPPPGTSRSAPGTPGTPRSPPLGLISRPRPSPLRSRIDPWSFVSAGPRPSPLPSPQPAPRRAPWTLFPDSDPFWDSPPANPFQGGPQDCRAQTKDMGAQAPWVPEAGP
Assay [9] has as its target TRAF2 and NCK-interacting protein kinase (Homo sapiens) (UniProt Q9UKE5). As to the kind of experiment: Inhibition of ZC2/TNIK Lys2 labeling site in human A-375 cells at 0.5 uM by KiNativ Profiling analysis relative to control. Type of assay: cell-based.
Assay [10] concerns the target Focal adhesion kinase 1 (Homo sapiens) (UniProt Q05397). Description: Inhibition of FAK Lys1 labeling site in human A-375 cells at 0.05 uM by KiNativ Profiling analysis relative to control. Type of assay: cell-based.
Assay [11] deals with T2, Serine/threonine-protein kinase STK11 (Homo sapiens) (UniProt Q15831).
T2 sequence (whole entry): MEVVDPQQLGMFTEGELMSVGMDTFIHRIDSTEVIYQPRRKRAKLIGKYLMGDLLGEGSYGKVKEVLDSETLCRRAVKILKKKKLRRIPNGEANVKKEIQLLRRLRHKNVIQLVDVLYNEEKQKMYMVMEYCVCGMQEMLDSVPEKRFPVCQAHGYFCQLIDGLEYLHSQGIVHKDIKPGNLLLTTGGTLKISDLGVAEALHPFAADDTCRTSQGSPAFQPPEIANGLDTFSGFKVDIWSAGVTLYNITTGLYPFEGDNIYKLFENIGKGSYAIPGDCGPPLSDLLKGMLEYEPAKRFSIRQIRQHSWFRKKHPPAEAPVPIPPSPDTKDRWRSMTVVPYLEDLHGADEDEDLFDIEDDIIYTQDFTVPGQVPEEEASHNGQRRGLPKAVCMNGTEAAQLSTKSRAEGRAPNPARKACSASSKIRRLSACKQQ
As to the kind of experiment: Inhibition of LKB1 Lys2 labeling site in human A-375 cells at 0.05 uM by KiNativ Profiling analysis relative to control. It is filed as cell-based.

The target of assay [12] is T1, Serine/threonine-protein kinase Nek9 (Homo sapiens). Description: Inhibition of NEK9 ACT labeling site in human A-375 cells at 0.05 uM by KiNativ Profiling analysis relative to control. It is filed as cell-based.
Assay [13] deals with TRAF2 and NCK-interacting protein kinase (Homo sapiens) (UniProt Q9UKE5). As to the kind of experiment: Inhibition of ZC2/TNIK Lys1 labeling site in human A-375 cells at 0.05 uM by KiNativ Profiling analysis relative to control. It is filed as cell-based.
Sequence of TRAF2 and NCK-interacting protein kinase (Homo sapiens) (Q9UKE5 whole entry, looked up): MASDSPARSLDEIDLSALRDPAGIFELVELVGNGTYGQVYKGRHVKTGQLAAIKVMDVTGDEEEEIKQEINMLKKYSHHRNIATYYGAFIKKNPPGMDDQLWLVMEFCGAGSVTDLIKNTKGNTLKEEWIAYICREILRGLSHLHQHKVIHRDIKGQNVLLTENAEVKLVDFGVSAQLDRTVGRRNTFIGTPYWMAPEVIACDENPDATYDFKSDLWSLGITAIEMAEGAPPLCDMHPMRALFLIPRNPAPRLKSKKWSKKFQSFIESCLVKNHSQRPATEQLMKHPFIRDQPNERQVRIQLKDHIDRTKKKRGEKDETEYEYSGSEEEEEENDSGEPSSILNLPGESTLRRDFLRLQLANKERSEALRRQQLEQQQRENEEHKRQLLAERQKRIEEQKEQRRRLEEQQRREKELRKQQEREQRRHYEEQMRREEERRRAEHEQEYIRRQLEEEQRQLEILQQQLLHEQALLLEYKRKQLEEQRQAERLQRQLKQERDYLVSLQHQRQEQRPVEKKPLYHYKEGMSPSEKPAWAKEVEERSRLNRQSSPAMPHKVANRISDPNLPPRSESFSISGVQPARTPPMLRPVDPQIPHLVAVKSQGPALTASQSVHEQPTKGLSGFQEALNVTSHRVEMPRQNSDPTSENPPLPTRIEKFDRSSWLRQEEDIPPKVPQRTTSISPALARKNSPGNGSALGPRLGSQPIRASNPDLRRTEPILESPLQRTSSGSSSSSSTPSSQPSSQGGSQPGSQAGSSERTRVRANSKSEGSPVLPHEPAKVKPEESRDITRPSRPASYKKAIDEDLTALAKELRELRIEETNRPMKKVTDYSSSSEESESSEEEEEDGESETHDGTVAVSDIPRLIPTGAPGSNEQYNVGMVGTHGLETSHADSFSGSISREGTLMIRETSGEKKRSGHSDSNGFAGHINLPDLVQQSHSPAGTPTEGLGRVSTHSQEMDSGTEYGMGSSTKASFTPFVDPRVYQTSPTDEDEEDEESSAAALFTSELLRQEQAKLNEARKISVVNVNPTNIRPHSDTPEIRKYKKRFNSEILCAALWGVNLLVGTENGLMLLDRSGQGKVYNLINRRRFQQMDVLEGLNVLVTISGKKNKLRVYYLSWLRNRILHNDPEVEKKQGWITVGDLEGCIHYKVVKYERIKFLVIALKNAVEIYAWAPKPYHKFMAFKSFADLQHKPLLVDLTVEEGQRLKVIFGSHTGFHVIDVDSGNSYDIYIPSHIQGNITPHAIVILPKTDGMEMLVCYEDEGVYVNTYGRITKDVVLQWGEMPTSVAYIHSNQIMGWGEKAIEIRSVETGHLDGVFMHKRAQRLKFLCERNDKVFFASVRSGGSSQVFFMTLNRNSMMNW
Assay [14] has as its target Tyrosine-protein kinase ABL2 (Homo sapiens, UniProt P42684). Description: Inhibition of ARG ACT labeling site in human Huh-7 cell lysate at 1 uM by KiNativ Profiling analysis relative to control. Type of assay: subcellular.

Sequence of Aurora kinase B (Homo sapiens) (Q96GD4 whole entry): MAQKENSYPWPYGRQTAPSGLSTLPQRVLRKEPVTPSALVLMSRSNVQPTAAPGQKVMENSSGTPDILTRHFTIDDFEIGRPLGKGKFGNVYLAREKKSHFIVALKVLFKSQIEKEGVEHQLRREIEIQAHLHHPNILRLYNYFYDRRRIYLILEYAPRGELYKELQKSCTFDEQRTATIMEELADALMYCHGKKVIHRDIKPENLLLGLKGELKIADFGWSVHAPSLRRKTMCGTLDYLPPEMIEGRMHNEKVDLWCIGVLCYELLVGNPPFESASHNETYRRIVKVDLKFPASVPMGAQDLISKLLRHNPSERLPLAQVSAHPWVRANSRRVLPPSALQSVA
Sequence of Mitogen-activated protein kinase 10 (P53779 whole entry): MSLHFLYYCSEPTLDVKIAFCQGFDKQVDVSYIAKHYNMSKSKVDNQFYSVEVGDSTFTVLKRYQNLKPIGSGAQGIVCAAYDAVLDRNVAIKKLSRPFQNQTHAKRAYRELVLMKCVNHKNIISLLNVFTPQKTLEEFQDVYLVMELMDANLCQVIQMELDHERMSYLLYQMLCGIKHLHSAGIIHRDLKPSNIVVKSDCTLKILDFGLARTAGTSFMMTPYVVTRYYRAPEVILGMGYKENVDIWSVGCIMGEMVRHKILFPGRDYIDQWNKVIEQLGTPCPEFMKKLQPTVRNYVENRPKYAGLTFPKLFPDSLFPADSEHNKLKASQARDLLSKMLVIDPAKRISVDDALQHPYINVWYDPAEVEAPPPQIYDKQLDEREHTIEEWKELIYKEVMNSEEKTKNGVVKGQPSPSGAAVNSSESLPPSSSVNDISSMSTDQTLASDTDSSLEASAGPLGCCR
Sequence of Focal adhesion kinase 1 (Homo sapiens) (Q05397 2-1052 limits assumed): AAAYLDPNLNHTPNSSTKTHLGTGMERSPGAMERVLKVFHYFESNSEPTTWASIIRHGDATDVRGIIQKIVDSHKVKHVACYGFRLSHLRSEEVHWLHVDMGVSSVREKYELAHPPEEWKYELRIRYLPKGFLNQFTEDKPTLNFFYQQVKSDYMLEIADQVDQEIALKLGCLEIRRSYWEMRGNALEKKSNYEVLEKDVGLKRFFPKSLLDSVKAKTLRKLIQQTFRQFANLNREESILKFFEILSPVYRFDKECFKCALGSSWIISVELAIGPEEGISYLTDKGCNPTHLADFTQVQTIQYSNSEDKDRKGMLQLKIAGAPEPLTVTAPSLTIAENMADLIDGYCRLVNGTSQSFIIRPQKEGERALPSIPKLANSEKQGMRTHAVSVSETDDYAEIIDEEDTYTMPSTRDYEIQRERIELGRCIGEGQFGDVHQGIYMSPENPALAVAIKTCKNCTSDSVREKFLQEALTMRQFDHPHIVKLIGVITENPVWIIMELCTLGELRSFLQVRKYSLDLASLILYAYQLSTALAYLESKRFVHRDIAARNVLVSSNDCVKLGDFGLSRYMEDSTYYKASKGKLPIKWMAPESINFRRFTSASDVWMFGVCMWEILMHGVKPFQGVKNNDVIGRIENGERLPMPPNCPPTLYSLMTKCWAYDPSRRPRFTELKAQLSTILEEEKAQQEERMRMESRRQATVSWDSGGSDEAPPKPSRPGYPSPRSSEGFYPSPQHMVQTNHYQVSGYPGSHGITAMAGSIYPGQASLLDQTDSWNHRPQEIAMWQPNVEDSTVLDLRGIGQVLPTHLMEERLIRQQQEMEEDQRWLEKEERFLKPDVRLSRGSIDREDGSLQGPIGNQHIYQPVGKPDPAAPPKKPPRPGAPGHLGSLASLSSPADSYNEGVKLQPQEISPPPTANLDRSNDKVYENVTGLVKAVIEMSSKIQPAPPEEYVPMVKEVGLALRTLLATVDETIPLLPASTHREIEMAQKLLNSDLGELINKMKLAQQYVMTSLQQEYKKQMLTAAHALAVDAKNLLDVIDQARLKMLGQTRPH
Sequence of Ribosomal protein S6 kinase alpha-2 (Homo sapiens) (Q15349 whole entry, the tested form may be a part): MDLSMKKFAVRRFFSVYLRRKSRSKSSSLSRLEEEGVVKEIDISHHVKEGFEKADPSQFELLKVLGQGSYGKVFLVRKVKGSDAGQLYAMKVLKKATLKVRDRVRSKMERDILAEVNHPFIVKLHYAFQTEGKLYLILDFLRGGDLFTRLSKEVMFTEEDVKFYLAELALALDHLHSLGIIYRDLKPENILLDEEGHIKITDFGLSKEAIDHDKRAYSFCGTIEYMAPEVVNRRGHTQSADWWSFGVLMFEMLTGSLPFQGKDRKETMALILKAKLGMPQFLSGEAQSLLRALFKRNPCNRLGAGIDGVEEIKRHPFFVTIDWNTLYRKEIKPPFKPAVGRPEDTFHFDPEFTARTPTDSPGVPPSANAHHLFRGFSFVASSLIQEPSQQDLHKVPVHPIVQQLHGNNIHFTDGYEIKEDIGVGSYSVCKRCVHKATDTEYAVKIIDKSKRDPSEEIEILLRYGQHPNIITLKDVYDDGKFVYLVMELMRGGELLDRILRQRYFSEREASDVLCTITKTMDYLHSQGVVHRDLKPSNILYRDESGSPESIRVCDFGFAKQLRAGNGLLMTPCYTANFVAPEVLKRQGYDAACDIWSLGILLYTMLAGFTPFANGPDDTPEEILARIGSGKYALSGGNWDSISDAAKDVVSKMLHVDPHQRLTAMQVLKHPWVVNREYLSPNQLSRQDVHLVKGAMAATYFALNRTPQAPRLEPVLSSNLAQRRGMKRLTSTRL

With `CCN1CCN(Cc2ccc(NC(=O)c3ccc(C)c(/C=C/c4cnc5[nH]ccc5c4OC)c3)cc2C(F)(F)F)CC1`, the inhibition in assay [1] was determined as 76.9%; in [2], 6.7%; in assay [3], 81.1%; in [4], 0.1%; in [5], 20%; in assay [6], 30.2%. For the same compound, the inhibition is 14% in [7]; 10.5% in assay [8]; 48.1% in assay [9]; 4.7% in [10]; 28.3% in assay [11]; -4.6% in [12]. For the same compound, the inhibition in [13] turned out to be 57.6%.
As to `CCN1CCN(Cc2ccc(NC(=O)c3ccc(C)c(Oc4ccnc5[nH]ccc45)c3)cc2C(F)(F)F)CC1`, the inhibition was 90.3% in assay [1]; 2.9% in assay [2]; 9.5% in assay [3]; -1.2% in assay [4]; 5.8% in assay [5]; 31.2% in [6]. Besides, the inhibition amounted to 6.8% in assay [7]; 0.3% in assay [8]; 70.8% in assay [9]; 1% in assay [10]; 13.1% in assay [11]; 8.1% in [12]. Moreover, in assay [13], the inhibition was 42.6%.
Regarding `CNc1cc(Oc2cc(C(=O)Nc3cc(-n4cnc(C)c4)cc(C(F)(F)F)c3)ccc2C)ncn1`, in assay [14], the inhibition was determined as 59.7%.
The same measure, in the same setting: for `CNc1cc(Oc2cc(C(=O)Nc3cc(N4CCN(C)CC4)cc(C(F)(F)F)c3)ccc2C)ncn1` the value was 49.4%.

For orientation: inhibition means the change of the read-out against control, counted positive when it falls.

(Values after ChEMBL document CHEMBL5696442, “Discovery of type II inhibitors of TGFβ-activated kinase 1 (TAK1) and mitogen-activated protein kinase kinase kinase kinase 2 (MAP4K2)” (J Med Chem, 2015).)
